Shown are actives, neighbours in structure and some others; about 4.5% of the full set was active somewhere.
NF-kB neuron act = activators of NF-kB expression in neurons, primary screen, cell-based, HTS; human neuronal cells, NF-kB reporter expression; hits give high values; fold change at 12.5 µM; 190,000 tested, 1.6% active; AID 1239, 2008; in the data active = fold change above about 3.3
MDM2 E3 inh = MDM2-luciferase reporter signal enhancers, primary screen, MDM2 E3 ligase inhibitor project, cell-based, luminescence, 1536-well; E3 ubiquitin-protein ligase Mdm2 (Homo sapiens), Q00987; signal enhancement, % at 5 µM; cell-based MDM2 ubiquitination luciferase reporter, 2 h; 0 = plate control, 100 = twice control, blank-subtracted; 210,000 tested, 0.11% active;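 active = signal enhancement of 30% or more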;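 note: luminescence tracks abundance of the self-degrading MDM2-luciferase fusion protein; higher signal means inhibition of MDM2 E3 ligase activity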
Target sequence (Q00987 whole entry, looked up, the tested form may be a part): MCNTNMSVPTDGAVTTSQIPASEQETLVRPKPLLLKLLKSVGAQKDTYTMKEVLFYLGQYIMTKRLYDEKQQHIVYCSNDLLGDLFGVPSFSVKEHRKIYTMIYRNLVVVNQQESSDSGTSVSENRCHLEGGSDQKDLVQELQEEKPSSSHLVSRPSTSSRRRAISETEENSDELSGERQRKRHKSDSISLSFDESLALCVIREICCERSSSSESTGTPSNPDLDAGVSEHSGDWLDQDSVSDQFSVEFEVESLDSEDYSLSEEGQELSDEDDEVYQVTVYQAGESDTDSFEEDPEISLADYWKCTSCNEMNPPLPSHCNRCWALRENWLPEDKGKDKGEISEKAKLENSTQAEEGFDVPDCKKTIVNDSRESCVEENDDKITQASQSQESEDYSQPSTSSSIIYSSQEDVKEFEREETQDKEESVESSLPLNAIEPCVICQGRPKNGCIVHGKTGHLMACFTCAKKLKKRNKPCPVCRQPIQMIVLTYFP
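Material: stable MDM2–luciferase fusion reporter cells / Quantity: 2000 cells/well / Dosing: single 5 µM compound dose, 0.2% final DMSO / Buffer or medium: DMEM / Schedule: 4 h cell settling then 2 h compound exposure, 37 °C / Detection: luminescence with SteadyLite reagent, 15 min at room temperature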
PERK inh = block of dimerizer-induced PERK translation repression, primary screen, PERK inhibitor project, CHO PERK-DD cells, SEAP luminescence, HTS. inhibition, % at 5.6 µM. Eukaryotic translation initiation factor 2-alpha kinase 3 (Homo sapiens), Q9NZJ5. AID 1416, 2008. 220,000 tested, 0.17% active. CHO PERK-DD fusion, SEAP luminescence translation reporter;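 active = inhibition above the mean inhibition of all tested compounds plus 3 SD, set separately per screening campaign, cut at about 2.9% in these data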;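 note: PERK kinase domain activated by AP20187 dimerizer at 100 nM; 0% = DMSO with dimerizer and 100% = rapamycin at 8.4 µM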
AHR activator = AHR activators, primary screen, cell-based, luminescence, luciferase reporter, human. AHR-responsive luciferase reporter cells. activation, % at 5 µM. 320,000 tested, 2.5% active; in the data active = activation above about 47%;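 note: 0% = vehicle wells and 100% = reference agonist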
APP 5'UTR act = activators of APP 5'UTR luciferase reporter, primary screen, SH-SY5Y cells; SH-SY5Y APP 5'UTR luciferase reporter, luminescence; zero percent = DMSO vehicle wells; 190,000 tested, 1% active; activation, % at 2 µM; AID 1276, 2008;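 active = activation above a set limit, based on mean plus 3 SD of controls, cut at about 140% in these data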
STAT1 activator = STAT1 signaling activators, primary screen, cell-based, HTS, luciferase reporter. NIH 3T3 STAT1-luciferase reporter, IFN-gamma, luminescence; 100% = IFN-gamma alone, no compound. activation (% of control), % at 5.5 µM. 200,000 tested, 2.6% active. AID 932, 2007;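 active = activation above the screen-wide mean activation plus 3 SD, cut at about 130% in these data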;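 note: raw ratio to IFN-gamma control signal so 100% means no change and 0% no light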
STAT1 activ conf = STAT1 signaling activators, confirmation, cell-based, HTS, luciferase reporter | 1,200 tested, 97% active | NIH 3T3 STAT1-luciferase reporter, IFN-gamma potentiation, luminescence; 100% = IFN-gamma EC80 alone, no compound | shares compounds with STAT1 activator | activation (% of control), % at 5.7 µM | AID 1262, 2008;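 active = activation above a set limit carried over from the earlier primary STAT1 screen, cut at about 140% in these data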;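 note: simple ratio to median IFN-gamma plus DMSO wells so 0% means no light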
NFkB act STAT1ct = NF-kB reporter activators, TNF-alpha stimulated, counter-screen for STAT1 activator project, cell-based, HEK293T, luciferase luminescence. shares compounds with STAT1 activator. 100% = TNF-alpha with vehicle only. activation (% of control), % at 5.7 µM. 1,200 tested, 43% active. AID 1306, 2008;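 active = activation above the mean of solvent-only control wells plus 3 SD, set per campaign, cut at about 130% in these data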;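 note: TNF-alpha given at a submaximal dose yielding about 80% of full reporter signal; values are well signal over median control so 100% means no change and 0% no light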
STAT3 act 2 = STAT3 reporter activation by STAT1 hits, confirmation, counter-screen for STAT1 activator project, U3A cells, luciferase, luminescence; shares compounds with STAT1 activator; IL-6; cells lack STAT1; 100 = IL-6 alone, no compound effect; activation (% of control), % at 5.7 µM; 1,200 tested, 46% active; AID 1316, 2008;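 active = activation above the solvent-only control well mean plus 3 SD, set per plate batch, cut at about 110% in these data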;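 note: 0% = no luminescence and 100% = median IL-6 plus DMSO wells; higher means more STAT3 reporter activation so hits are non-selective activators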
An asterisk follows results filed as active; · = no result given.

SMILES | NF-kB neuron act | MDM2 E3 inh | PERK inh | AHR activator | APP 5'UTR act | STAT1 activator | STAT1 activ conf | NFkB act STAT1ct | STAT3 act 2
C[C@@]12C(=O)N(c3ccc(C(F)(F)F)cc3)C(=O)N1[C@@H]1c3ccccc3OC[C@@H]1[C@H]2c1ccccc1 | · | · | · | 1 | · | · | · | · | ·
CC1=Nc2cc(C(=O)NCC3CCCO3)ccc2Sc2ccc(C)cc21 (stereo unspecified) | · | · | · | 1 | · | · | · | · | ·
CNC(=O)c1sc2nc(-c3ccc(OC)cc3)cn2c1C | 4.8* | -7 | 0 | 22 | 146* | 164* | 188* | 135* | 105
S=c1[nH]c(-c2ccccc2)cn1-c1ccccc1 | · | · | · | 36 | · | · | · | · | ·
Cn1cccc1/C=C1\CCC/C(=C\c2cccn2C)C1=O | 6* | -32 | 0 | 1 | 143* | 152* | 228* | 155* | 108
Cc1cc(C)nc(SCc2csc(-c3ccccc3)n2)n1 | 4.5* | · | 0 | -2 | 146* | 169* | 187* | 125 | 99
Nc1c2c(=O)oc(-c3ccccc3)cc2nn1-c1ccccc1 | 3.3* | -5 | -1 | -6 | 150* | 177* | 203* | 132 | 109
C/C(=N\Nc1nc(C)cc(-c2ccccc2)n1)c1ccc(O)cc1 | · | · | · | 30 | · | · | · | · | ·
COc1ccc2nc(NC(=S)N(C)C)sc2c1 | 11* | 2 | -1 | -10 | 48 | 171* | 257* | 127 | 86
Cc1nc2ccccc2c(=O)n1/N=C/c1ccccc1F | · | · | · | 2 | · | · | · | · | ·
Cc1cc(C(=O)Nc2ccncc2)c2ccccc2n1 | · | · | · | 8 | · | · | · | · | ·
COc1ccc2nc(SCC(=O)NCc3ccc(OC)c(OC)c3)[nH]c2c1 | · | · | · | 7 | · | · | · | · | ·
COc1ccc(Nc2nc(-c3ccc(OC)cc3)cs2)cc1 | · | · | 1 | -3 | 137* | 151* | 182* | 142* | 99
CCc1nnc(NC(=O)c2ccc3ccccc3n2)s1 | 3.8* | -9 | 0 | 28 | 103 | 153* | 176* | 120 | 157*
CC(C)c1ccc(/C=N\NC(=O)c2ccc(Cn3cccn3)o2)cc1 | 1.2 | -4 | -1 | 23 | 34 | 107 | · | · | ·
COc1ccc2c(c1)Cc1sc(NC(=O)c3ccco3)nc1-2 | 3.9* | 2 | -1 | -6 | 186* | 189* | 199* | 147* | 104
COc1ccc2c(c1OC)C(=O)OC2Nc1nc(-c2ccc(-c3ccccc3)cc2)cs1 (stereo unspecified) | 11* | 4 | 0 | 2 | 179* | 181* | 232* | 135* | 98
O=C(Nc1nccs1)c1ccc(-c2ccccc2Cl)o1 | 2.7 | -9 | 0 | 54* | 156* | 152* | 178* | 136* | 107
Cc1sc(NC(=O)c2ccco2)nc1-c1ccccc1 | 6.9* | -34 | 0 | 43 | 170* | 202* | 237* | 135* | 112*

Source: PubChem (several laboratories)
